From ChEMBL document CHEMBL4014306, “Pyrazolopyrimidines as Potent Stimulators for Transient Receptor Potential Canonical 3/6/7 Channels” (J Med Chem, 2017)

Legend:
Format in all cases: cell-based
[1] = biological target: T1, Short transient receptor potential channel 6 (Mus musculus) (UniProt Q61143); experiment: Agonist activity at mouse TRPC6 expressed in HEK293 cells co-expressing Gq11-PLCbeta fused M5 receptor assessed as increase in intracellular calcium level measured for 2.5 mins by Fluo-8-AM dye-based fluorescence assay
T1 sequence (whole entry): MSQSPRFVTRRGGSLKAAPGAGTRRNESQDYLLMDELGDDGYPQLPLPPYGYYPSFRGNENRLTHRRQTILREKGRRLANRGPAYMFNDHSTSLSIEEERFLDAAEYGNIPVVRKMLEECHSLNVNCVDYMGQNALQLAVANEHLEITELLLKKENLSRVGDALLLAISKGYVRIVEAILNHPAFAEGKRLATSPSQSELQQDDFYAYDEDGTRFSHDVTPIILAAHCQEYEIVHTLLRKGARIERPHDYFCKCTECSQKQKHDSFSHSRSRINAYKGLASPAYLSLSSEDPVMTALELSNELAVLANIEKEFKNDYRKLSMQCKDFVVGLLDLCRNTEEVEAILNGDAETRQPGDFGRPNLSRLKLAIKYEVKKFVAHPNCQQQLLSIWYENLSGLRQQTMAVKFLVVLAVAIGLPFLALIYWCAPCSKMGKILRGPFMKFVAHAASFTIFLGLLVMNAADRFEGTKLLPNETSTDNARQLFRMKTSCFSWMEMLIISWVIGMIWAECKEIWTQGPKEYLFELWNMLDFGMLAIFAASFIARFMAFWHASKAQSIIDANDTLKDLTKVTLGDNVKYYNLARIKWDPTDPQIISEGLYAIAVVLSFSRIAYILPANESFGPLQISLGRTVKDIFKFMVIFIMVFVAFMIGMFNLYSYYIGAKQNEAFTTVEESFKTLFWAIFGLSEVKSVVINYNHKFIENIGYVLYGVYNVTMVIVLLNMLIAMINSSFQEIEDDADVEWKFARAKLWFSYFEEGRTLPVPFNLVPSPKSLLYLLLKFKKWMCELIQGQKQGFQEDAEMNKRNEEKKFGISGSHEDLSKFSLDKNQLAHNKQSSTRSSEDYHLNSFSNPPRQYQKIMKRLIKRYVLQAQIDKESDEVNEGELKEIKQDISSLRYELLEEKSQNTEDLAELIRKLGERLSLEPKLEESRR

[2] = biological target: T2, Short transient receptor potential channel 3 (Homo sapiens) (UniProt Q13507); experiment: Agonist activity at human TRPC3 expressed in HEK293 cells assessed as induction of membrane depolarization measured for 2.5 mins in presence of 0.5 mM Ca2+ by FLIPR membrane potential dye-based fluorescence assay
T2 sequence (whole entry): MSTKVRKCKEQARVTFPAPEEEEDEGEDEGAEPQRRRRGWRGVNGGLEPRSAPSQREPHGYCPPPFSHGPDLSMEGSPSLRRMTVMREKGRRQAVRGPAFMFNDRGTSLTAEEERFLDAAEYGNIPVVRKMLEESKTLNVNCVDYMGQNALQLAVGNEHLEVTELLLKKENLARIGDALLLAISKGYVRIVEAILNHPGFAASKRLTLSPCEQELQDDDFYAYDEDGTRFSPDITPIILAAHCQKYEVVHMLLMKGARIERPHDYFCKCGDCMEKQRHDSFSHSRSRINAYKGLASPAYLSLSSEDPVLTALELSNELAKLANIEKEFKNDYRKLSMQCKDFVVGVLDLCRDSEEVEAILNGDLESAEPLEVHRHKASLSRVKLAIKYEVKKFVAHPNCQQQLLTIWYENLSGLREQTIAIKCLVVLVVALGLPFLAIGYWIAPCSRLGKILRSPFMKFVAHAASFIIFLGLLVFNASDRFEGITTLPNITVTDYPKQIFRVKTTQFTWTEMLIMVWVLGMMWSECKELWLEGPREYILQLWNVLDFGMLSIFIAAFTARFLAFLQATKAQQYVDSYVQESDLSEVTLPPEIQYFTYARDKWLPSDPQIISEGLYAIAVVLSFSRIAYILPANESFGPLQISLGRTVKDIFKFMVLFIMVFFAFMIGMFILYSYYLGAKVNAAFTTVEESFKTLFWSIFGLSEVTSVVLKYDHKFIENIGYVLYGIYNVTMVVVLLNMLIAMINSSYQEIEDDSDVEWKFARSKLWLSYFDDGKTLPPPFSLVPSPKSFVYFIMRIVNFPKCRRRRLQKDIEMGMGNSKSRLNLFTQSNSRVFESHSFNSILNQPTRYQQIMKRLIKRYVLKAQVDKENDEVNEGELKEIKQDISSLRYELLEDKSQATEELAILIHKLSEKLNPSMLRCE
In short: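 HEK293 cells stably expressing human TRPC3, run on a FlexStation at 32 °C. Loaded with FMP dye, or Fluo-type Ca2+ dye with 2 mM probenecid. Extracellular NaCl/HEPES saline, pH 7.4, with 2 mM Ca2+ (standard) or 0.5 mM Ca2+. Read as F/F0. In 0.5 mM Ca2+, FMP EC50 from a Hill fit, n = 6.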

[3] = biological target: T3, Short transient receptor potential channel 6 (Mus musculus, UniProt Q61143); experiment: (§1) Agonist activity at mouse TRPC6 expressed in HEK293 cells co-expressing Gq11-PLCbeta fused M5 receptor assessed as induction of membrane potential depolarization measured for 2.5 mins by FLIPR assay
T3 sequence (Q61143 whole entry): T1 sequence (whole entry)
In short: (§2)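 Mouse TRPC6/M5 stable HEK293 cells loaded with FLIPR membrane potential dye in extracellular solution containing 2 mM CaCl2, pH 7.4. Varying compound concentrations are applied, with 1 μM carbachol as reference, and read on a microplate reader at 32 °C. The increase in fluorescence (ΔF/F0) indicates depolarization. The concentration–response curve gives EC50, n = 6.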

[4] = biological target: T1, Short transient receptor potential channel 6 (Mus musculus); experiment: as §1; in short: as §2

Question: With CCOC(=O)N1CCC(c2cc(O)n3nc(C)c(-c4ccc(F)cc4)c3n2)CC1 as the compound, how does the Activity [1] read?
Answer: The Activity was “Dose-dependent effect”.

Question: What about the Activity [2] of the same compound?
Answer: The Activity was “Dose-dependent effect”.

Question: What about the EC50 [3] of the same compound?
Answer: The EC50 was 1400 nM.

Question: What about the Activity [4] of the same compound?
Answer: The Activity was “Dose-dependent effect”.
